Converted amounts (≈) assume the structure as drawn. The source made the active and inactive calls.
Assays:
[1] = molecular target: T1, DNA topoisomerase 2-alpha (Homo sapiens, UniProt P11388); experiment: Inhibition of human topoisomerase 2alpha mediated decatenation at 30 uM using kDNA as susbtrate preincubated for 20 mins followed by substrate and ATP addition and measured after 1 hr by ethidium bromide staining based gel electrophoresis method relative to control
Summary of the method: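 Human TOP2A (3 U) preincubated 20 min at 37 °C with compound at 30 μM in 1.2% DMSO. Reaction started with 2 mM ATP and 35 ng kDNA and run 1 h at 37 °C. Products resolved on 0.8% agarose in TBE with 0.2 μg/mL ethidium bromide; decatenated bands compared with vehicle.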

[2] = molecular target: T1, DNA topoisomerase 2-alpha; experiment: Poison activity at topoisomerase 2alpha in human SW620 cells assessed as induction of DNA double stranded break by measuring gamma H2AX phosphorylation up to 40 uM after 6 hrs by Hoechst-33342 staining based immunofluorescence assay; type: cell-based
Summary of the method: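 SW620 monolayers, 20,000 cells per well, treated with compound for 6 or 24 h. Fixed in 4% paraformaldehyde, then permeabilised and blocked. Stained with γ-H2AX antibody overnight at 4 °C, FITC secondary antibody, and Hoechst 33342, then imaged at 20x.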

[3] = molecular target: T1, DNA topoisomerase 2-alpha; experiment: Inhibition of topoisomerase 2alpha dependent TCF transcription in human SW620 organoids transduced with TOPflash luminescent reporter after 72 hrs by luciferase based TOPFlash reporter gene assay
Summary of the method: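 SW620 cells stably carrying pCDH-TOPflash-luc grown as organoids: 5,000 cells per U-bottom well in phenol red-free RPMI with 5% FBS and 2% Matrigel, 72 h. Inhibitor then applied 72 h. One-Glo luciferase and CellTiter-Glo 3D added 1:1. Luciferase signal normalised to viability, then to DMSO controls.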

SW-620 [4] = experiment: Cytotoxicity against human SW620 organoids assessed as cell death with loss of membrane integrity after 72 hrs by CellTox Green assay; type: functional, cell-based; conditions: SW-620, 72 h
Summary of the method: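 SW620 tumor organoids exposed 72 h to inhibitor over 0–40 μM together with CellTox Green Express (0.5X). Whole-well mean fluorescence imaged (ex 488, em 500–550 nm). Normalised to lysis buffer as 0% viability and 0.4% DMSO as 100% viability.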

[5] = molecular target: T1, DNA topoisomerase 2-alpha; experiment: Inhibition of topoisomerase 2alpha in human SW620 organoids transfected with VimPro-GFP reporter assessed as reversion of epithelial-mesenchymal transition by measuring reduction in vimentin expression at 10 uM after 72 hrs by Hoechst 33342 staining based GFP reporter gene assay
Summary of the method: (§1)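 SW620 cells stably carrying VimPro-GFP or EcadPro-mCherry (puromycin selected) grown as organoids and dosed 72 h. Stained with 16 μM Hoechst 33342 for 1 h and imaged as 15 z-layers, 26.5 μm apart. Nuclei segmented and GFP- or mCherry-positive cells counted above background thresholds. Percent positive cells normalised to DMSO.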

SW-620 [6] = experiment: Anticlonogenic activity against human SW620 cells assessed as loss of cancer stem cell stemness by measuring inhibition of colony formation at 10 uM incubated for 24 hrs followed by replating and measured after 7 days by clonogenic assay; type: functional, cell-based
SW-620 [7] = experiment: Antiinvasive activity in human SW620 organoids transduced with NucLight-Red virus assessed as inhibition of cell invasion at 10 uM incubated for 72 hrs and measured after 72 hrs by matrigel based fluorescence analysis; type: functional
Summary of the method: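 NucLight-Red-labelled SW620 organoids treated 72 h at 10 μM in 0.1% DMSO, then dissociated. 5,000 live cells per well seeded in 50% Matrigel in the upper chamber of a migration plate, 0.5% FBS above and 20% FBS below. Invading cells tracked by bottom-side fluorescence over days, six replicates per condition.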

[8] = molecular target: T1, DNA topoisomerase 2-alpha; experiment: Inhibition of human topoisomerase 2alpha mediated decatenation using kDNA as susbtrate preincubated for 20 mins followed by substrate and ATP addition and measured after 1 hr by ethidium bromide staining based gel electrophoresis method
Summary of the method: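 IC50 from decatenation gels: TOP2A at 4 U per reaction, compound as 2-fold serial dilutions from 58.6 nM to 30 μM, 20 min preincubation. Then 2 mM ATP plus 35 ng kDNA for 1 h at 37 °C. Gels were 0.8% agarose with ethidium bromide, with decatenated and catenated DNA marker lanes.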

[9] = molecular target: T1, DNA topoisomerase 2-alpha; experiment: Inhibition of topoisomerase 2alpha dependent TCF transcription in human SW620 organoids transduced with TOPflash luminescent reporter at 10 uM after 72 hrs by luciferase based TOPFlash reporter gene assay
[10] = Drug metabolism in CD-1 mouse active microsomes assessed as CYP450-mediated oxidative phase 1 metabolite formation measured within 30 mins by LC-MS/MS analysis; type: ADME; conditions: 0.5 h
[11] = Drug metabolism in CD-1 mouse active microsomes assessed as CYP450-mediated oxidative phase 1 metabolite formation by LC-MS/MS analysis
[12] = molecular target: T1, DNA topoisomerase 2-alpha; experiment: Inhibition of topoisomerase 2alpha in human SW620 organoids transfected with EcadPro-RFP reporter assessed as reversion of epithelial-mesenchymal transition by measuring increase in E-cadherin expression at 10 uM after 72 hrs by Hoechst 33342 staining based mCherryRFP reporter gene assay; summary of the method: as §1
[13] = Metabolic stability in CD-1 mouse inactive microsomes incubated for 1 hr by LC-MS/MS analysis; type: ADME, Microsome
[14] = Aqueous solubility of compound in PBS at 1 mg after 18 hrs by UV based analysis; type: physicochemical
Summary of the method: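 Undissolved material removed by centrifugation at 5,000g for 45 min. UV absorption compared with a fully saturated 1-propanol solution; solubility derived by linear regression.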

[15] = Half life of terminal disposition phase in CD-1 mouse at 50 mg/kg, ip by LC-MS/MS analysis; type: ADME, organism-based; conditions: in vivo, read-out: t1/2lambda (converted)
Summary of the method: (§2)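 Female CD-1 mice, single IP injection at 50 mg/kg in 100% DMSO. Sampling from 0.25 to 24 h, three mice per time point (21 per compound). Heparinised blood was spun to plasma, mixed 1:1 with acidified acetonitrile (0.1% formic acid or 0.1% TFA depending on compound), centrifuged, then measured by LC-MS/MS.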

[16] = Tmax in CD-1 mouse at 50 mg/kg, ip by LC-MS/MS analysis; type: ADME, organism-based; conditions: in vivo; summary of the method: as §2
Mus musculus = experiment: Apparent volume of drug distribution in CD-1 mouse at 50 mg/kg, ip by LC-MS/MS analysis; type: ADME, organism-based; conditions: in vivo; summary of the method: as §2
[17] = Drug metabolism in CD-1 mouse active microsomes assessed as metabolite formation at rate of first-order kinetics by LC-MS/MS analysis; type: ADME, Microsome
[18] = AUC(0 to t) in CD-1 mouse at 50 mg/kg, ip by LC-MS/MS analysis; type: ADME, organism-based; conditions: in vivo; summary of the method: as §2
[19] = Cmax in CD-1 mouse at 50 mg/kg, ip by LC-MS/MS analysis; type: ADME, organism-based; design: dose 50 mg/kg, route intraperitoneal; conditions: in vivo; summary of the method: as §2
[20] = Half life in CD-1 mouse microsomes measured up to 1 hr by LC-MS analysis; type: ADME, Microsome
Summary of the method: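 Female CD-1 mouse liver microsomes (0.5 mg/mL), substrate 1 μg/mL and 1.5 mM NADPH in 0.1 M phosphate buffer pH 7.4 at 37 °C. Samples taken from 0 to 60 min and quenched with an equal volume of acetonitrile. Parent compound remaining measured by LC-MS/MS without internal standard.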

[21] = Clearance in CD-1 mouse at 50 mg/kg, ip by LC-MS/MS analysis; type: ADME, organism-based; conditions: in vivo; summary of the method: as §2

T1 sequence (P11388 whole entry): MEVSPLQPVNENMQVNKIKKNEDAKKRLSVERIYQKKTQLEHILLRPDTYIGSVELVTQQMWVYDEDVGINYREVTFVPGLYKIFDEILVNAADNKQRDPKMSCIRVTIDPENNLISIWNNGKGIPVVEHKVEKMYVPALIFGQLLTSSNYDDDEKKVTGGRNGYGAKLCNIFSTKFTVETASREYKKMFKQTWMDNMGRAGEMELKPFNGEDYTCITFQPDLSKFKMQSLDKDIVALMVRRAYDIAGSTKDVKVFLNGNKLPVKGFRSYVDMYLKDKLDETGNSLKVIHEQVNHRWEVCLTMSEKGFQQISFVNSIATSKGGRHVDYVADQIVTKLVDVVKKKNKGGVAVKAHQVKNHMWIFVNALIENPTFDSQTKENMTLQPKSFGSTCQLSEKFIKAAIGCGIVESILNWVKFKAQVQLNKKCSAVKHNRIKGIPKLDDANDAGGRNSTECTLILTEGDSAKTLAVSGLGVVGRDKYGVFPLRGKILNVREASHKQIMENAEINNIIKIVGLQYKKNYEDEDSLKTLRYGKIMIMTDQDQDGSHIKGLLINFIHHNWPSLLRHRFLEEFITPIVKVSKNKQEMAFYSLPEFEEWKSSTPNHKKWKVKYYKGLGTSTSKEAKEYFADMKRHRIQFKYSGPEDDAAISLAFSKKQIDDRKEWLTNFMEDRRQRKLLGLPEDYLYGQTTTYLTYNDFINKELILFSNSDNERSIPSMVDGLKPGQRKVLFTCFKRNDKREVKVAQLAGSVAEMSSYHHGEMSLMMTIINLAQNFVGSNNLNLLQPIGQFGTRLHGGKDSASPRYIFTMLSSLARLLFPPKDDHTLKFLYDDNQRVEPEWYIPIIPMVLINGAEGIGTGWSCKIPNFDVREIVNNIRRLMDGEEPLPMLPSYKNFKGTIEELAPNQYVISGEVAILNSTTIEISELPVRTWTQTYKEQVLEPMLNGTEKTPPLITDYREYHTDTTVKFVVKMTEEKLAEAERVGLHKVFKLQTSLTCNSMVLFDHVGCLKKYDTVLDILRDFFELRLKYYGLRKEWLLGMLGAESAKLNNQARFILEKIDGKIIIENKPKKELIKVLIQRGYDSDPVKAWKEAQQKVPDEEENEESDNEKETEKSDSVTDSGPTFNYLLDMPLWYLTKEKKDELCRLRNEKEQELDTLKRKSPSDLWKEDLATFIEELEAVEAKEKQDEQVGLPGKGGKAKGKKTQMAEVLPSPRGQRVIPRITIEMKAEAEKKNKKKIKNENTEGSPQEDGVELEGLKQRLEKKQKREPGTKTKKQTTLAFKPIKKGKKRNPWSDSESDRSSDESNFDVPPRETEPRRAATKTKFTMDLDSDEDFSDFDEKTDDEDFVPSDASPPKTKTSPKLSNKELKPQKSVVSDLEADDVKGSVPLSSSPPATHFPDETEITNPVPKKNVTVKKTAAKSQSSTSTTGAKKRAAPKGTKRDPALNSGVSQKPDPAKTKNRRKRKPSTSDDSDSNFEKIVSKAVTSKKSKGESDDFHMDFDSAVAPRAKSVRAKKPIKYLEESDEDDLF

CC(=O)Nc1ccc2c(-c3cncnc3)ccnc2c1O
inhibition [1]: 0%

CC(=O)Nc1ccc2c(-c3ccc(F)cc3)ccnc2c1O
inhibition [1]: 1%

CC(=O)Nc1ccccc1-c1ccnc2c(O)c(NC(C)=O)ccc12
inhibition [1]: 1%

CC(=O)Nc1ccc2c(-c3cc(Cl)ccc3O)ccnc2c1O
inhibition [1]: 0%

Cn1ccc2c(c1=O)C(=O)c1nccc3c1c-2nc1ccccc13 [NEOAMPHIMIDINE]
Activity [2]: Not Active

CC(=O)Nc1ccc2c(-c3cccs3)ccnc2c1O
inhibition [1]: 100%
IC50 [3]: 5 µM
EC50 (SW-620 [4]): > 30 µM

CC(=O)Nc1ccc2c(-c3cc(C(F)(F)F)ccc3O)ccnc2c1O
inhibition [1]: 100%

COc1cc(NC(C)=O)c(O)c2nccc(-c3ccccc3NC(=O)c3ccccc3)c12
inhibition [1]: 100%
IC50 [3]: 2.4 µM
inhibition [5]: Active
inhibition (SW-620 [6]): Active
inhibition (SW-620 [7]): Active
IC50 [8]: 1.2 µM
inhibition [9]: Active
Drug metabolism [10]: Metabolite_Detected
Drug metabolism [11]: Metabolite_Notdetected
inhibition [12]: Active
EC50 (SW-620 [4]): > 30 µM
Stability [13]: Stable

CC(=O)Nc1ccccc1-c1ccnc2c(O)c(NC(=O)CCN3CCOCC3)ccc12
inhibition [1]: 1%

CC(C)(C)C(=O)Nc1ccc2c(-c3ccccc3)ccnc2c1O
inhibition [1]: 97%
IC50 [3]: 4.7 µM
inhibition (SW-620 [6]): Active
inhibition (SW-620 [7]): Active
IC50 [8]: 1.3 µM
EC50 (SW-620 [4]): > 30 µM

CC(=O)Nc1ccc2c(-c3ccoc3)ccnc2c1O
inhibition [1]: 86%
IC50 [3]: 1.7 µM
inhibition (SW-620 [6]): Active
inhibition (SW-620 [7]): Active
EC50 (SW-620 [4]): > 30 µM

COc1c(NC(C)=O)ccc2c(-c3cc(F)ccc3O)ccnc12
inhibition [1]: 0%

O=C(CCN1CCOCC1)Nc1ccc2c(-c3cc4ccccc4o3)ccnc2c1O
solubility thermodynamic at 18 h [14]: 1160 µg/mL (≈ 2780 µM)
half-life [15]: 358 min
inhibition [1]: 83%
Tmax [16]: 15 min
Vz (Mus musculus): 32 L/kg
IC50 [3]: 2.5 µM
inhibition (SW-620 [6]): Active
Drug metabolism [17]: Metabolite_Detected
inhibition (SW-620 [7]): Active
Drug metabolism [10]: Metabolite_Notdetected
AUC(0-t) [18]: 12900 ng·h/mL
EC50 (SW-620 [4]): 17.4 µM
Cmax [19]: 6830 ng/mL
Stability [13]: Stable
t1/2 [20]: 14 min
CL/F [21]: 61.8 mL/min/kg

Source: ChEMBL document CHEMBL4321838, “Drug Design Targeting T-Cell Factor-Driven Epithelial-Mesenchymal Transition as a Therapeutic Strategy for Colorectal Cancer” (J Med Chem, 2019)
